ChEMBL document CHEMBL5661964, “Selective in vivo and in vitro effects of a small molecule inhibitor of cyclin-dependent kinase 4” (J Natl Cancer Inst, 2001)
The source made the active and inactive calls. The calls are words filed in the database; no cut-off is given here.

What was measured:
U2OS [1] = assay: Induction of cell cycle arrest in human U2OS cells assessed as percentage of cells at S phase, cells were released from mimosine block prior to compound addition at 5 uM after 16 hrs by flow cytometry analysis (reference value: 33%); type: functional
U2OS [2] = assay: Induction of cell cycle arrest in human U2OS cells assessed as percentage of cells at G0/G1 phase, cells were released from mimosine block prior to compound addition at 10 uM after 38 hrs by flow cytometry analysis (reference value: 39.6%); type: functional
MRC5 [3] = assay: Induction of cell cycle arrest in human MRC5 cells assessed as number of cells at S phase at 10 uM after 24 hrs in presence of 10% serum by flow cytometry analysis (reference value: 16.1%); type: functional
U2OS [4] = assay: Induction of cell cycle arrest in human U2OS cells assessed as percentage of cells at SubG1 phase, cells were released from mimosine block prior to compound addition at 5 uM after 16 hrs by flow cytometry analysis (reference value: 2.2%); type: functional
NIH3T3 [5] = assay: Induction of cell cycle arrest in mouse NIH3T3 cells expressing pRb-negative assessed as percentage of cells at G0/G1 phase at 5 uM after 24 hrs by flow cytometry analysis (reference value: 43.5%); type: functional
MRC5 [6] = assay: Induction of cell cycle arrest in human MRC5 cells assessed as number of cells at G2/M phase at 10 uM after 24 hrs in presence of 10% serum by flow cytometry analysis (reference value: 14.9%); type: functional
U2OS [7] = assay: Induction of cell cycle arrest in human U2OS cells assessed as percentage of cells at G2/M phase, cells were released from mimosine block prior to compound addition at 10 uM after 16 hrs by flow cytometry analysis (reference value: 47.6%); type: functional
U2OS [8] = assay: Induction of cell cycle arrest in human U2OS cells expressing pRb negative assessed as percentage of cells at S phase at 5 uM after 24 hrs by flow cytometry analysis (reference value: 30.3%); type: functional
U2OS [9] = assay: Induction of cell cycle arrest in human U2OS cells assessed as percentage of cells at SubG1 phase, cells were released from mimosine block prior to compound addition at 5 uM after 38 hrs by flow cytometry analysis (reference value: 5%); type: functional
HCT-116 [10] = assay: Induction of cell cycle arrest in human HCT-116 cells assessed as number of cells at SubG1 phase at 10 uM after 24 hrs in presence of 10% serum by flow cytometry analysis (reference value: 1.1%); type: functional
Method in brief: (§1)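 HCT116 cells in McCoy's 5A were serum-starved 72 h in 0.1% serum, then released for 24 h into 10% serum with or without compound. They were fixed in 70% ethanol, RNase-treated (3 mg/mL, 30 min, 37 °C) and stained with 50 μg/mL propidium iodide. Flow cytometry on FL-2 area with doublet gating gave the percentages in sub-G1, G0/G1, S and G2/M.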

CDK6/cyclin D2 = CDK6/cyclin D2 (Homo sapiens, UniProt P30279+Q00534); assay: Inhibition of GST-tagged human CDK6/Cyclin D2 expressed in baculovirus infected Sf9 cells using retinoblastoma protein in presence of ATP
Method in brief: (§2)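 Cdk holoenzymes (Cdk with GST-cyclin or activator), expressed in Sf9 insect cells and purified on glutathione-Sepharose, were combined 1:1. Radiometric reactions used [33P]ATP with GST-pRb(152), the C-terminal 152-residue pRb fragment, as substrate. Label was quantified by phosphorimager. Ten inhibitor concentrations from 0 to 100 μM were run in duplicate across three independent experiments. IC50 came from plotting percent incorporation relative to the no-inhibitor reaction against concentration.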

[11] = biological target: Hepatocyte growth factor receptor (Homo sapiens, UniProt P08581); assay: Inhibition of GST-tagged human c-met expressed in baculovirus infected Sf9 cells using tyrosine-containing peptide substrate in presence of ATP
U2OS [12] = assay: Induction of cell cycle arrest in human U2OS cells expressing pRb assessed as percentage of cells at G0/G1 phase at 10 uM after 24 hrs by flow cytometry analysis (reference value: 49.8%); type: functional
HCT-116 [13] = assay: Induction of cell cycle arrest in human HCT-116 cells assessed as number of cells at S phase at 5 uM after 24 hrs in presence of 10% serum by flow cytometry analysis (reference value: 36.3%); type: functional; method in brief: as §1
MRC5 [14] = assay: Induction of cell cycle arrest in human MRC5 cells assessed as number of cells at SubG1 phase at 10 uM after 24 hrs in presence of 10% serum by flow cytometry analysis (reference value: 4.9%); type: functional
U2OS [15] = assay: Induction of apoptosis in human U2OS cells assessed as number of apoptotic cells at 10 uM after 48 hrs by TUNEL staining based fluorescence analysis (reference value: 0.61%); type: functional
U2OS [16] = assay: Induction of cell cycle arrest in human U2OS cells expressing pRb negative assessed as percentage of cells at G0/G1 phase at 10 uM after 24 hrs by flow cytometry analysis (reference value: 42.5%); type: functional
HCT-116 [17] = assay: Antitumor activity against human HCT-116 cells xenografted in nude mouse assessed as decrease tumor volume at 30 mg/kg, ip administered every 12 hrs measured after 29 days; type: functional, organism-based; conditions: time 29.0 day
Method in brief: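 Female BALB/c nu/nu mice (19–21 g), 8 per group, injected s.c. with 0.1 mL HCT116 suspension (1 × 10^7 viable cells/mL in Hanks' buffer). Treatment started at about 100 mm3 (day 20). Dosing i.p. in 5% DMSO/0.05% Tween 80/95% saline at 10 mL/kg for 29 days; vehicle controls. Caliper volumes taken blinded every 2–4 days as length × width² × π/6. Dunnett ANOVA; growth rate compared as log-volume slopes.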

U2OS [18] = assay: Induction of cell cycle arrest in human U2OS cells assessed as percentage of cells at S phase, cells were released from mimosine block prior to compound addition at 10 uM after 38 hrs by flow cytometry analysis (reference value: […]%); type: functional
NIH3T3 [19] = assay: Induction of cell cycle arrest in mouse NIH3T3 cells expressing pRb assessed as percentage of cells at G0/G1 phase at 5 uM after 24 hrs by flow cytometry analysis (reference value: 44.7%); type: functional
NIH3T3 [20] = assay: Induction of cell cycle arrest in mouse NIH3T3 cells expressing pRb assessed as percentage of cells at S phase at 10 uM after 24 hrs by flow cytometry analysis (reference value: 12.2%); type: functional
CDK6/cyclin D1 = CDK6/cyclin D1 (Homo sapiens, UniProt Q00534); assay: Inhibition of GST-tagged human CDK6/Cyclin D1 expressed in baculovirus infected Sf9 cells using retinoblastoma protein in presence of ATP; method in brief: as §2
U2OS [21] = assay: Induction of cell cycle arrest in human U2OS cells assessed as percentage of cells at G2/M phase, cells were released from mimosine block prior to compound addition at 5 uM after 38 hrs by flow cytometry analysis (reference value: 32.3%); type: functional
U2OS [22] = assay: Induction of cell cycle arrest in human U2OS cells assessed as percentage of cells at S phase, cells were released from quinidine block prior to compound addition at 10 uM after 24 hrs by flow cytometry analysis (reference value: 21.39%); type: functional
U2OS [23] = assay: Induction of cell cycle arrest in human U2OS cells expressing pRb assessed as percentage of cells at S phase at 5 uM after 24 hrs by flow cytometry analysis (reference value: 19.9%); type: functional

Sequence of Hepatocyte growth factor receptor (P08581 whole entry): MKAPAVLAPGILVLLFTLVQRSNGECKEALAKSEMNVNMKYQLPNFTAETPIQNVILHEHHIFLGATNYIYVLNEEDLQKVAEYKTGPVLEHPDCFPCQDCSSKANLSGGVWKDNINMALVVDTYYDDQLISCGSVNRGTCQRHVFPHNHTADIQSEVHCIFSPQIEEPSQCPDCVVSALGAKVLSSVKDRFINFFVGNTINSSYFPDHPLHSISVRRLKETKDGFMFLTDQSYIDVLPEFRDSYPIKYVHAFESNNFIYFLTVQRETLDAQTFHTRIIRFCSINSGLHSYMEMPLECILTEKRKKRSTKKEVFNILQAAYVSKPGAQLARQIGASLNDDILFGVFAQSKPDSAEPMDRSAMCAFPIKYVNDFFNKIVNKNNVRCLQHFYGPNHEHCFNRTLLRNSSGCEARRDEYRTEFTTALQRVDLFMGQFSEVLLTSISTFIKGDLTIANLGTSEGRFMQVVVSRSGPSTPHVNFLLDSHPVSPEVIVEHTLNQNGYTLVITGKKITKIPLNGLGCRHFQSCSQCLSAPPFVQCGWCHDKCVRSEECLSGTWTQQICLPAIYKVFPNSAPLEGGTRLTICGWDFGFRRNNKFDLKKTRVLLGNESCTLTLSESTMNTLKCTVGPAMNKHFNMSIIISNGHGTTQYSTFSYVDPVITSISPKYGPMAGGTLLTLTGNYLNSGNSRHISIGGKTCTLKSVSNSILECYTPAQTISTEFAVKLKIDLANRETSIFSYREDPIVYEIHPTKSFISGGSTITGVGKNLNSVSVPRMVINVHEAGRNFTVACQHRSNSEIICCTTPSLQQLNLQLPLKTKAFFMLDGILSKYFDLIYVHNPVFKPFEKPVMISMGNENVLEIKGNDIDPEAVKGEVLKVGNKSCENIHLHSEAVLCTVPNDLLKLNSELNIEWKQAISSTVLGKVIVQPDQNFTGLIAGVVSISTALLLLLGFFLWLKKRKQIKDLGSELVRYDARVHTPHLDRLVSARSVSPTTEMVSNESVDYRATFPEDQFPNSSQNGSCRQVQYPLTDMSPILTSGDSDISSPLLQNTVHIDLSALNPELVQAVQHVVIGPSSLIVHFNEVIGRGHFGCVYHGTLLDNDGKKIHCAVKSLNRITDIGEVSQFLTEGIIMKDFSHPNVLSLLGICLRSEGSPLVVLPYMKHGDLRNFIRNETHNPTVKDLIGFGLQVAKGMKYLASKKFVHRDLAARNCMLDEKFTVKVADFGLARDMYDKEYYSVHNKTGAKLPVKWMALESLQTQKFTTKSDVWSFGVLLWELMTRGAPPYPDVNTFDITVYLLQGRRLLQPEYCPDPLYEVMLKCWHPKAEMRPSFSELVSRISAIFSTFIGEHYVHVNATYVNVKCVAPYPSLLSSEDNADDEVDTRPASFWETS
Sequence of CDK6/cyclin D2 (Q00534 whole entry, the tested form may be a part): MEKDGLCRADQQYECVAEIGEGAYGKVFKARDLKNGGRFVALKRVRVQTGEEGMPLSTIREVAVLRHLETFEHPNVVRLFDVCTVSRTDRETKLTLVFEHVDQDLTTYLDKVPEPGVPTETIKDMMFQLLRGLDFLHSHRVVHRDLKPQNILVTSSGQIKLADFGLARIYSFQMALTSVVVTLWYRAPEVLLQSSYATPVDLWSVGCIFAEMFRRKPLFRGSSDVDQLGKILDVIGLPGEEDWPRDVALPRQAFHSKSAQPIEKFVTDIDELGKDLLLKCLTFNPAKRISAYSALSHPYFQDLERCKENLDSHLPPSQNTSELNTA
Sequence of CDK6/cyclin D2 (P30279 whole entry, the tested form may be a part): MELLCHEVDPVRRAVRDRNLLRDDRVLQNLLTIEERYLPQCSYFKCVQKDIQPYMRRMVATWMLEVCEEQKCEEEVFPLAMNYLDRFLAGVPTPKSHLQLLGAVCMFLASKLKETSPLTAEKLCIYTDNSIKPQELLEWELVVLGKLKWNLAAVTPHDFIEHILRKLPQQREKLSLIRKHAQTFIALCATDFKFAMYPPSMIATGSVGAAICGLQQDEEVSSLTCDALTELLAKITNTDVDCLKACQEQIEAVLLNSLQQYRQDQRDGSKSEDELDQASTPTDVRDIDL
Sequence of CDK6/cyclin D1 (P24385 whole entry): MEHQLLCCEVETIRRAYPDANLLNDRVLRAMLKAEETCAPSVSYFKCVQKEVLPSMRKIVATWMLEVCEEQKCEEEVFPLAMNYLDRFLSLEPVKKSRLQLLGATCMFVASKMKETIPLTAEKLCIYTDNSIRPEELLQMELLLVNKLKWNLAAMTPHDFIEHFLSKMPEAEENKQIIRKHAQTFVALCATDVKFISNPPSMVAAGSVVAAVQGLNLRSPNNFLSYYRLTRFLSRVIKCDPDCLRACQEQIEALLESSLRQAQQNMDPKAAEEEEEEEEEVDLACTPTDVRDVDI
Sequence of CDK6/cyclin D1 (Q00534 whole entry): as the sequence (Q00534 whole entry, the tested form may be a part) above

CCNc1cc(N[C@H]2CC[C@H](O)CC2)nc(Nc2ccc3c(ccn3Cc3ccccc3)c2)n1
Activity (U2OS [1]): 33% | Activity (U2OS [2]): 14.3% | Activity (MRC5 [3]): 2.4% | Activity (U2OS [4]): 12.8% | Activity (NIH3T3 [5]): 49.8% | Activity (MRC5 [6]): 4.5% | Activity (U2OS [7]): 41% | Activity (U2OS [8]): 26.3% | Activity (U2OS [9]): 13.2% | Activity (HCT-116 [10]): 4.1% | IC50 (CDK6/cyclin D2): > 50 µM | IC50 [11]: > 10 µM | Activity (U2OS [12]): 82.9% | Activity (HCT-116 [13]): 20.7% | Activity (MRC5 [14]): 8.3% | Activity (U2OS [15]): 83.44% | Activity (U2OS [16]): 42.8% | Activity (HCT-116 [17]): Active | Activity (U2OS [18]): 15.8% | Activity (NIH3T3 [19]): 92.3% | Activity (NIH3T3 [20]): 3.1% | IC50 (CDK6/cyclin D1): 5.6 µM | Activity (U2OS [21]): 31.4% | Activity (U2OS [22]): 7.6% | Activity (U2OS [23]): 11%
